# This is a sample that favours compounds with a hit; in the whole collection about 0.83% have one here.
# ABCB1 inh: blocks JC-1 efflux by human ABCB1 transporter. AID 1326. CCRF-Adr cells, flow cytometry. inhibition, % at 6.6 µM. 0.067% of 190,000 active. P08183; in the data active means inhibition above about 40%;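 further: 0% = vehicle and 100% = reference inhibitor; higher value means more JC-1 retained so stronger ABCB1 efflux block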
# RGS16-Gao HTS: regulators of human RGS16-Galphao interaction; AID 1441; bead-based flow cytometry RGS16-Galphao binding, fluorescence; actives lie on both sides; 0.38% of 220,000 active; binding response (% of control), % at 10 µM; O15492+P09471;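 further: Galphao activated by GDP with aluminum fluoride before binding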
# RGS8-Gao: human RGS8-Galphao interaction regulation. P09471. multiplexed bead flow cytometry, RGS8-Galphao binding; actives lie on both sides. response (percent of control binding), % at 10 µM. 0.34% of 220,000 active. AID 1423; in the data active means response below about 60% or above about 140%; inactive means in between;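 further: Galphao activated as the GDP aluminium fluoride complex binding bead-coupled RGS8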
# Target sequence (P09471 whole entry, looked up): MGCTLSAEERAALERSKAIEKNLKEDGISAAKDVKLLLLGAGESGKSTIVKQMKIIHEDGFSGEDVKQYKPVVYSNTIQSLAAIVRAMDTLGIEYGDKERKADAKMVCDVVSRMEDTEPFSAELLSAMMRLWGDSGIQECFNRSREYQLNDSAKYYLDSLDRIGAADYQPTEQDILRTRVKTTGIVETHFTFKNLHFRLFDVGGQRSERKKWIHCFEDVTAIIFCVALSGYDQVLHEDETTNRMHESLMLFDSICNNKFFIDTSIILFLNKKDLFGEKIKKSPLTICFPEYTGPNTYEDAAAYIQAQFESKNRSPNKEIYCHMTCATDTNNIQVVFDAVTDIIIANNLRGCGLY
# ABCG2 block: inhibitors of human ABCG2 transporter, ABCB1 counter-screen; 0.1% of 190,000 active; IgMXP3 cells, JC-1 efflux, flow cytometry; inhibition, % at 6.6 µM; AID 1325; Q9UNQ0;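 active means inhibition above 80%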;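 further: 0% = DMSO and 100% = nicardipine control wells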
#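 Read-out basis: Efflux inhibition in percent versus controls | Test system: ABCG2 IgMXP3 and barcoded ABCB1 CCRF-Adr cell mix | Quantity: 3 million cells/mL in well | Schedule: 10 min at 25 °C | Control set: Nicardipine as high control, DMSO as low control | Reagent: JC-1 as fluorescent efflux pump substrate | Signal: Flow cytometry of retained JC-1 fluorescence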
# RGS7-Gao reg: modulates binding of RGS7 to human Galphao. P09471. Multiplexed bead flow cytometry; actives lie on both sides. binding response (% of control), % at 10 µM. 0.35% of 220,000 active. AID 1439; in the data active means binding response below about 49% or above about 150%; inconclusive means no clear call, values can overlap the other calls; inactive means in between;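 further: fluorescent Galphao held in activated GDP-AlF4 state binding bead-coupled RGS7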
# RGS4-Gao reg: modulates binding of RGS4 to human Galphao. Multiplexed bead flow cytometry; actives lie on both sides. binding response (% of control), % at 10 µM. 0.33% of 220,000 active. AID 1415; in the data active means binding response below about 49% or above about 150%; inactive means in between;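 further: fluorescent Galphao activated with aluminum fluoride binding bead-coupled RGS4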
# RGS-Gao: RGS4-Galphao interaction regulator (human); shares compounds with RGS16-Gao HTS; multiplexed bead flow cytometry, RGS–Galpha-o binding; RGS4–Galpha-o binding response, % at 10 µM; 99% of 1,600 active;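 further: fluorescently labeled Galpha-o bound to GDP with aluminium fluoride binding biotinylated RGS beads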
# Target sequence (P09471 whole entry, looked up): as above
# Target sequence (P49798 whole entry, looked up): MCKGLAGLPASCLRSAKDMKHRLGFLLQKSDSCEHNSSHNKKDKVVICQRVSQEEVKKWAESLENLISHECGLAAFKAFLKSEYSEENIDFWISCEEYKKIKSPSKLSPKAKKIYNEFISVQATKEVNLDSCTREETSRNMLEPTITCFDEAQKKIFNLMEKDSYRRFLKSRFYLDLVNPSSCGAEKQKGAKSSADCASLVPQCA
# Avidin counter: counter-screen: compounds disrupting biotin binding to avidin beads | shares compounds with RGS16-Gao HTS | streptavidin beads, fluorescein-biotin binding, flow cytometry | inhibition, % at 10 µM | 1,700 tested, under 10 active;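 active means inhibition above 50%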;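 further: median green fluorescence of gated singlet beads compared with DMSO control wells; 0% = DMSO wells and 100% = complete loss of bead fluorescence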
# RGS8-Gao confirm: confirmation of regulators of human RGS8-Galphao interaction. shares compounds with RGS16-Gao HTS. bead-based flow cytometry RGS8-Galphao binding, fluorescence; actives lie on both sides. binding response (% of control), % at 10 µM. 3% of 1,700 active. AID 1836; in the data active means binding response below about 72% or above about 130%; inactive means in between;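 further: Galphao activated as GDP AlF4 complex before binding bead RGS8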
# RGS7-Gao confirm: RGS7-Galphao interaction regulation, single point confirmation. response (percent of control binding), % at 10 µM. AID 1837. shares compounds with RGS16-Gao HTS. bead-based flow cytometry RGS7-Galphao binding; actives lie on both sides. 7.8% of 1,700 active; in the data active means response below about 75% or above about 130%; inactive means in between;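 further: fluorescent Galphao activated with GDP and aluminum fluoride binding bead-coupled RGS7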
# RGS16-Gao conf: RGS16-Galphao interaction regulation, single point confirmation | 4% of 1,700 active | shares compounds with RGS16-Gao HTS | AID 1838 | bead-based flow cytometry, RGS16-Galphao binding; actives lie on both sides | response (% of control binding), % at 10 µM; in the data active means response below about 74% or above about 130%; inactive means in between;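 further: Galphao activated as the GDP aluminium fluoride complex binding bead-coupled RGS16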
# RGS4-Gao confirm: confirmation of regulators of human RGS4-Galphao interaction; RGS4-Galphao binding, multiplexed bead flow cytometry; actives lie on both sides; AID 1840; 4% of 1,700 active; shares compounds with RGS16-Gao HTS; binding response (% of control), % at 10 µM; in the data active means binding response below about 74% or above about 130%; inactive means in between
# RGS19-Gao conf: confirmation of regulators of human RGS19-Galphao interaction; shares compounds with RGS16-Gao HTS; bead-based flow cytometry RGS19-Galphao binding; actives lie on both sides; response (percent of control binding), % at 10 µM; 5% of 1,700 active; AID 1841; in the data active means response below about 50% or above about 160%; inactive means in between;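 further: 100% = no compound control and 0% = blank background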
# Active calls of the source: *; ? = inconclusive; / = not tested or not shown; [ ] = dose if it differs, or a comment. Unless noted, how the calls were made is not given here.
SMILES,ABCB1 inh,RGS16-Gao HTS,RGS8-Gao,ABCG2 block,RGS7-Gao reg,RGS4-Gao reg,RGS-Gao,Avidin counter,RGS8-Gao confirm,RGS7-Gao confirm,RGS16-Gao conf,RGS4-Gao confirm,RGS19-Gao conf
COC(=O)C(O)(c1ccc(NC(=S)NC(=O)c2ccc(Cl)cc2Cl)cc1)C(F)(F)F (stereo not drawn),0,99,103,1,101,102,/,/,/,/,/,/,/
COC(=O)C(O)(c1ccc(NC(=O)NC2CCCCC2)cc1)C(F)(F)F (stereo not drawn),0,101,101,3,157*[activator],175*[activator],/,1,97,59*,78,73*,58
O=C1NC(=O)N(c2ccccc2)C(=O)/C1=C/c1coc2ccc(O)cc2c1=O,/,98,97,/,?,103,/,/,/,/,/,/,/
OC(Cn1c2ccccc2c2ccccc21)C[n+]1cccc2ccccc21 (stereo not drawn),0,102,97,1,154*[activator],123,123*,-2,102,141*[activator],103,132*[activator],199*[activator]
CCCCCCC[n+]1ccc(-c2cc[n+](CCCCCCC)cc2)cc1,0,13*,79,3,107,115,115*,1,107,102,107,103,102
N/C(=N\N=C\c1ccc(O)cc1O)N[N+](=O)[O-],1,-23*,77,5,88,84,84*,0,96,96,98,100,90
Cc1oc(-c2ccc(F)cc2F)nc1CN1C[C@@H]2C[C@@H](C1)c1cccc(=O)n1C2,0,98,97,1,99,98,/,/,/,/,/,/,/
CC12CCCCC1=NC(c1ccc(Br)cc1)N2O (stereo not drawn),0,99,103,1,103,99,/,/,/,/,/,/,/
CCN1CCN(C(=O)COc2ccc(S(=O)(=O)N(C)Cc3ccccc3)cc2)CC1,0,24*,76,1,80,82,82*,1,102,102,101,102,98
CCOP(=O)(Cc1cc(C(=O)CC)c(C)o1)OCC,/,95,99,/,?,95,/,/,/,/,/,/,/
CC1(C)N=C(c2ccccc2)[C@@H]2C(c3ccc([N+](=O)[O-])cc3)N21 (stereo partly drawn),2,100,104,4,103,105,/,/,/,/,/,/,/
CC1CN(c2cc([N+](=O)[O-])ccc2Cl)CC(C)N1 (stereo not drawn),0,100,98,6,101,102,/,/,/,/,/,/,/
COc1ccc(C(=O)C2(C)N(O)C(C)C(c3cccs3)=[N+]2[O-])cc1 (stereo not drawn),0,96,103,0,97,102,/,/,/,/,/,/,/
Cc1nnc2ccc(N3CCN(C)CC3)nn12,1,452,144*[activator],3,111,121,121*,1,103,107,105,107,110
Cc1cc(OC(=O)N(C)C)n(-c2ccccc2)n1,/,-15*,9.2*,/,?,-23*,/,0,100,85,95,92,72
Cc1ccc(C)c(OCC(=O)N2CCN(Cc3ccc4c(c3)OCO4)CC2)c1,0,99,100,0,96,98,/,/,/,/,/,/,/
O=C(O)[C@H]1C[C@@H]1[C@H](NP(=O)(c1ccccc1)c1ccccc1)c1ccccc1,3,202,124,17,109,113,/,/,/,/,/,/,/
O=C(NCCCN1CCOCC1)C(Cl)(Cl)Cl,0,111,105,-3,103,101,/,/,/,/,/,/,/
c1ccc2c3c(ccc2c1)OCC1CONC31 (stereo not drawn),0,99,102,1,102,100,/,/,/,/,/,/,/
CN1CCN(c2ccc([N+](=O)[O-])cc2Cl)CC1,0,97,55*,0,49*,78,78*,0,105,103,102,100,111
O=C(Cc1ccccc1)N1CCN(C/C=C/c2ccccc2)CC1,1,-0.6*,29*,1,7.9*,-8.3*,/,1,103,104,104,103,113
COc1ccccc1/C=N/N=C(/N)N[N+](=O)[O-],0,110,101,1,112,113,/,/,/,/,/,/,/
CC1C(c2cccs2)=[N+]([O-])C(C)(C(=O)c2cccs2)N1O (stereo not drawn),0,160,147*[activator],0,159*[activator],157*[activator],/,0,99,93,95,97,77
COc1ccc(CN2C(=O)NC(=O)/C(=C/c3ccc([N+](=O)[O-])s3)C2=O)cc1,/,87,89,/,?,93,/,/,/,/,/,/,/
CCn1c(O)c(/C=N/N2CCOCC2)c(=O)n(CC)c1=S,0,14*,75,13,88,93,93*,/,/,/,/,/,/
SMILES,ABCB1 inh,RGS16-Gao HTS,RGS8-Gao,ABCG2 block,RGS7-Gao reg,RGS4-Gao reg,RGS-Gao,Avidin counter,RGS8-Gao confirm,RGS7-Gao confirm,RGS16-Gao conf,RGS4-Gao confirm,RGS19-Gao conf
COc1cccc(C(=O)C2CCCN(Cc3ccc4nsnc4c3)C2)c1 (stereo not drawn),0,89,48*,0,26*,72,72*,0,109,118,111,107,106
CN(C)C(=O)Oc1ccc(Cl)c2cccnc12,1,29,57*,3,80,75,75*,1,99,100,103,101,103
CN1CCN(c2cc([N+](=O)[O-])ccc2Cl)CC1,0,100,103,0,101,103,/,/,/,/,/,/,/
CC1CN(c2ccc([N+](=O)[O-])cc2Cl)CCN1 (stereo not drawn),0,1.8*,9.2*,-1,7.2*,11*,/,-2,98,90,92,95,80
CCOP(=S)(OCC)SCC(=O)NC(C)(CC)C(=O)O (stereo not drawn),0,-105*,96,-1,94,74,74*,-1,104,107,107,105,93
CN(C)C(=O)Oc1c(Cl)cc(Cl)c2ccccc12,1,104,98,3,99,106,/,/,/,/,/,/,/

# Source: PubChem BioAssay (NMMLSC)
